# Compound activity as filed in PubChem.
# A selection: hits, their analogues and other compounds. The true share with any hit is near 3.9%.
# CHOP inh – inhibitors of CHOP induction in ER stress response | AID 2732 | CHO-K1 CHOP-promoter luciferase, tunicamycin-induced, 15-18 h | 220,000 compounds, 3.8% hits | inhibition, % at 10 µM;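 active means compounds that reduced the stress-induced luciferase reporter signal by more than about 70% of percent inhibition, limit read from the data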;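 further: 0% = tunicamycin plus vehicle and 100% = wells without tunicamycin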
# Gli-Sufu antag – Gli-Sufu pathway antagonism; Sufu-KO-LIGHT fibroblasts, Gli luciferase reporter luminescence; inhibition, % at 5 µM; 340,000 compounds, 0.74% hits;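 active means inhibition above about 55%, limit read from the data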;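 further: 0% = DMSO-treated cells and 100% = wells with medium but no cells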
# UPR CHOP act – apoptotic UPR (CHOP) activation; CHO-CHOP luciferase reporter, luminescence; percent of tunicamycin response over DMSO baseline; activation, % at 10 µM; 330,000 compounds, 0.34% hits; AID 449763;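 active means at 10 µM dose, activation of 40% or more, normalized to positive control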;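 further: 100% = tunicamycin at 10 µg/mL and 0% = DMSO alone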
#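 Test system: CHO-CHOP cells, stable luciferase reporter of PERK-eIF2a-CHOP signalling | Quantity: 500 CHO-CHOP cells per well | Buffer or medium: F12 plus 10% serum | Compound dosing: 10 µM single point, 0.5% DMSO | Schedule: 6 h compound treatment, 37 °C | Signal: Luciferase luminescence | Control set: Tunicamycin high control, DMSO low control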
# Jurkat NFkB inh – inhibitors of the PMA/ionomycin-induced NF-kB reporter in Jurkat cells; PMA/ionomycin-induced NF-kB luciferase reporter, luminescence; inhibition, % at 4 µM; 330,000 compounds, 0.53% hits; AID 435003; in the data active means inhibition above about 50%
# 697 NFkB inh – inhibitors of the PMA/ionomycin-induced NF-kB reporter in 697 B cells. 697 B-cell NF-kB luciferase reporter, 16 h. 330,000 compounds, 0.33% hits. inhibition, % at 4 µM; in the data active means inhibition above about 35%
# XBP1 UPR activ – adaptive UPR (XBP1) activation | CHO-XBP1 luciferase reporter, IRE1-XBP1 UPR activation, luminescence; percent of tunicamycin response, DMSO as zero | activation, % at 20 µM | 330,000 compounds, 0.33% hits;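 active means versus positive control, 20 µM dose yields 30% or more activation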;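 further: 100% = tunicamycin at 10 µg/mL and 0% = DMSO only wells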
#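 Signal: luciferase luminescence; Assay system: CHO-XBP1 luciferase reporter cells; Amount: one thousand reporter cells per well; Dosing: 20 µM single concentration, DMSO 1%; Benchmarks: high control tunicamycin 10 µg/mL final, low control DMSO vehicle only; Schedule: 6 h compound exposure at 37 °C, 5% CO2; Evaluation: percent activation relative to tunicamycin reference.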
# CHOP confirm – confirmation of CHOP induction inhibitors; shares compounds with CHOP inh; CHO-CHOP promoter luciferase reporter, tunicamycin-induced, luminescence; inhibition, % at 10 µM; 2,100 compounds, 45% hits;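 active means mean of three repeat readings of reporter signal inhibition above a set limit, cut at about 70% in these data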;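 further: 0% = tunicamycin plus vehicle and 100% = wells lacking tunicamycin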
# Starred values were filed as active, the others as inactive; · = no result shown.
SMILES,CHOP inh,Gli-Sufu antag,UPR CHOP act,Jurkat NFkB inh,697 NFkB inh,XBP1 UPR activ,CHOP confirm
COc1ccc(C)cc1N1C(=N)/C(=C2/Nc3ccccc3S2)C(c2ccccc2)C1=O (configuration not stated),98*,-8,·,·,·,·,-15
Cn1c2ccccc2c(=O)c2c(=O)n(C3CCCCCC3)c(C3CCCCC3)nc21,105*,44,·,·,·,·,122*
CC(=O)Nc1ccc(C(=O)N/N=C/c2cc(Br)cc(Br)c2O)cc1,105*,0,-1,2,0,-2,35
C[C@H](CO)N1C[C@H](C)[C@@H](CN(C)S(=O)(=O)c2cn(C)cn2)Oc2ccc(NS(=O)(=O)c3ccccc3)cc2C1=O,·,2,1,9,-9,2,·
O=C(N/N=C/c1ccccn1)c1cc(-c2ccc3ccccc3c2)n[nH]1,103*,-23,2,-13,-25,3,114*
C=CCn1c(C)c(/C=C/c2cc[n+](C)cc2)c2ccccc21,·,45,2,26,-3,-3,·
Cc1cccc(NC(=O)c2nc[nH]c2C(=O)NCCCNC(=O)c2[nH]cnc2C(=O)Nc2cccc(C)c2)c1,·,5,10,-21,21,9,·
CC(=O)Nc1ccc(C(=O)CN2C(=O)NC3(CCCc4ccccc43)C2=O)c(F)c1 (configuration not stated),·,2,0,-14,-3,-1,·
O=C1Nc2ccc(Br)cc2/C1=C/C(=O)c1ccc2c(c1)OCO2,107*,6,19,5,4,25,-37
CC(C)(C)C1CCc2onc(C(=O)Nc3cccc(O)c3)c2C1 (configuration not stated),109*,·,3,0,-57,4,25
CC(C)CN(C(=O)CCC1CCCCC1)c1c(N)n(CC(C)C)c(=O)[nH]c1=O,·,-1,0,2,9,-1,·
COC(=O)c1ccc2c(c1)C(C)(C)C(/C=C/c1ccc(O)cc1)=[N+]2C,112*,66*,-11,45,-66,-7,138*
Cc1cc(C)cc(OCC(=O)OCC(=O)N2CCc3ccccc32)c1,·,0,0,-4,19,2,·
O=C(CNC(=O)c1ccc(Cl)cc1)OCn1nnc2ccccc2c1=O,·,0,-1,-4,8,-2,·
COC(=O)CN1C(=S)N(Cc2ccccc2)C(=O)C1CC(=O)Nc1ccc(Br)cc1 (configuration not stated),102*,4,0,6,14,-2,98*
CCOC(=O)C1CCN(Cc2cc(=O)oc3c(C)c(C)ccc23)CC1,·,6,0,10,-4,1,·
CCC(=O)Nc1nc2ccc([N+](=O)[O-])cc2s1,9,-23,5,4,-18,-2,·
CCOP(=O)(c1ccc(N(C)C)cc1)C(O)c1ccccc1F (configuration not stated),·,22,1,-7,-5,-1,·
COc1ccc(-c2sc3ccc(N4CCOCC4)cc3c2-c2ccc(OC)c(F)c2)cc1,·,16,1,1,27,1,·
Cc1sc2nc(CSc3ccccc3)nc(N3CCC(C(N)=O)CC3)c2c1C,19,9,1,7,8,14,·
Cc1[nH]c2ccccc2c1/C=N/Nc1ccc([N+](=O)[O-])cc1,14,-1,·,·,·,·,·
COc1cccc(-n2nc(C#N)c(Cl)cc2=O)c1,107*,3,3,13,12,-8,-77
CC(C)NC(=O)NC(=O)CSc1nnc(COc2ccccc2F)n1C(C)C1CC2CCC1C2 (configuration not stated),106*,-2,6,-10,-23,10,38
CCc1ccc(OCC(=O)NC(NC(=S)Nc2ccc(Cl)cc2)C(Cl)(Cl)Cl)cc1 (configuration not stated),102*,5,21,15,6,6,70*
O=C1/C(=C/c2ccncc2)CCC/C1=C\c1ccncc1,98*,1,·,·,·,·,78*
SMILES,CHOP inh,Gli-Sufu antag,UPR CHOP act,Jurkat NFkB inh,697 NFkB inh,XBP1 UPR activ,CHOP confirm
CS(=O)(=O)c1nc(-c2ccc(F)cc2)cc(C(F)(F)F)n1,106*,-2,·,·,·,·,110*
COc1cc(/C=C(/C#N)c2nc3ccccc3c(=O)[nH]2)ccc1O,102*,-14,6,21,24,3,112*
CN(Cc1ccc(F)cc1)C(=O)c1ccc(NS(=O)(=O)c2ccccc2)cc1,·,4,0,11,22,-2,·
Cc1ccc(/C=N/Nc2cn[nH]c(=O)n2)o1,-3,-9,-1,7,-7,-2,·
COc1ccc(NC(=O)c2cc(-c3ccccc3O)n[nH]2)cc1Cl,·,-5,4,-32,-34,1,·
CC(Oc1ccccc1)C(=O)N=Nc1c(O)[nH]c2ccc(Br)cc12 (configuration not stated),101*,-1,0,2,-4,-3,-4
CC(=O)Nc1ccc(S(=O)(=O)N2CCC(NC(=O)C(Cc3ccc(C)cc3)NC(C)=O)CC2)cc1 (configuration not stated),·,-8,2,-29,-13,2,·
Cc1ccc2c(c1)c1c3n2CCN(C(=O)CN2CCN(C)CC2)C3CCC1 (configuration not stated),12,18,3,1,-6,-1,·
COc1ccc(Cn2c(C)c(C)c(C#N)c2NC(=O)Nc2ccc(Cl)cc2)cc1,106*,-22,-1,3,21,0,103*
COc1ccc(CNC(=O)CN2C(=O)NC(C)(c3cccc(Br)c3)C2=O)cc1 (configuration not stated),·,7,-1,-6,-13,-3,·
O=C(Nc1ccc(F)cc1F)c1ccccc1NC(=O)C1CC=CCC1C(=O)O (configuration not stated),·,2,-1,12,-8,-1,·
CC1CCCN(S(=O)(=O)c2ccc(C(=O)Nc3nnc(-c4ccccc4Cl)o3)cc2)C1 (configuration not stated),98*,15,3,11,-56,5,34
Cc1ccccc1/C=N/Nc1ccnc2cc(Cl)ccc12,107*,2,·,·,·,·,88*
COC(C(=O)Nc1ccnn1C1CCN(Cc2ccc(CO)o2)CC1)c1ccccc1 (configuration not stated),·,29,2,10,24,-2,·
CCOC(=O)C1=C(O)/C(=C\c2ccc(CNC(=O)C(=O)Nc3ccc(C)c(C)c3)o2)N=C1C,109*,·,·,·,·,·,-3
